Published values from different studies.
Each line is one published result; the experiments were not run side by side.
Target: Serine/threonine-protein kinase MRCK beta (CDC42BPB, Homo sapiens, UniProt Q9Y5S2)

SMILES	test	conditions	measurement	result
CS(=O)(=O)c1cc(C2(NC(=O)c3cncc4c3cnn4-c3ccc(F)cc3)CC2)ccn1	cell-free assay, competition with immobilised ligand	1 µM	remaining binding	100%
CCCCNc1ncc2c(-c3ccc(F)cc3)nn(C[C@H]3CC[C@H](N)CC3)c2n1	target engagement in cells, inhibitor, chemoproteomics	20 mM	inhibition	3.6%
Cc1ccc(Nc2nccc(N(C)c3ccc4c(C)n(C)nc4c3)n2)cc1S(N)(=O)=O	enzyme activity, inhibitor	0.3 µM	inhibition	9%
Nc1ncnc2occ(-c3ccc(NC(=O)Nc4cc(C(F)(F)F)ccc4F)cc3)c12	enzyme activity, inhibitor	20 µM	remaining activity	33%
CCc1ccccc1C(=O)Nc1n[nH]c2c(C)c(F)c(C3C(C#N)=C(C)N(C)C(C)=C3C#N)cc12	cell-free assay, competition with immobilised ligand	1 µM	remaining binding	100%
c1ccc(CNc2nc(N3CCOc4ccccc43)nc3c2CCCC3)cc1	target engagement in cells, inhibitor, chemoproteomics	20 mM	inhibition	-0.5%
CNC(=O)c1cc(Oc2ccc(NC(=O)Nc3ccc(Cl)c(C(F)(F)F)c3)cc2)ccn1	enzyme activity, inhibitor	0.3 µM	inhibition	12%
CC/C(=N\NC(=O)NCc1cccc(O)c1)c1ccc(O)c(C)c1O	enzyme activity, inhibitor	0.1 µM	inhibition	84.3%
O=C(NC[C@@H]1[C@H]2CN(C(=O)OCc3cc(C(F)(F)F)cc(C(F)(F)F)c3)C[C@@H]12)c1ccc2[nH]nnc2c1	cell-free assay, competition with immobilised ligand	1 µM	remaining binding	100%
Oc1cccc(-c2nc(N3CCOCC3)c3oc4ncccc4c3n2)c1	cell-free assay	0.5 µM	remaining signal	99.4%
CCOC(=O)c1cc2cc(-c3cc(C(=O)NCc4ccc(C(=O)O)cc4)nn3C)ccc2[nH]1	cell-free assay, competition with immobilised ligand	0.1 µM	remaining binding	88%
CC(C)(C)c1nc(-c2cccc(NS(=O)(=O)c3c(F)cccc3F)c2F)c(-c2ccnc(N)n2)s1	enzyme activity, inhibitor, radiometric	1 µM	remaining activity	98%
O=c1cc(-c2cccc3c2Sc2ccccc2S3)oc(N2CCOCC2)c1	enzyme activity, inhibitor	0.5 µM	remaining activity	103%
COc1cc2ncnc(Nc3ccc(Oc4ccccc4)c(C)c3C)c2cc1OC	enzyme activity, inhibitor	1 µM	inhibition	2%
Cc1cnc(NC2CCOCC2)nc1-n1cnc(C(=O)NC(CN)c2cc(F)cc(Cl)c2)c1 (centres unmarked)	enzyme activity, inhibitor, radiometric	1 µM	remaining activity	59%
O=C1c2ccccc2-c2n[nH]c3cccc1c23	enzyme activity, inhibitor	0.5 µM	activity vs control	97.2%
CCN(CC)CCNC(=O)c1c(C)[nH]c(/C=C2\C(=O)Nc3ccc(F)cc32)c1C	enzyme activity, inhibitor	0.3 µM	inhibition	8%
O=C(Nc1cccnn1)N1CCC(=Cc2cccc(Oc3ccc(C(F)(F)F)cn3)c2)CC1	cell-free assay, competition with immobilised ligand	1 µM	remaining binding	100%
N#CCCc1ccc2c(c1)-c1[nH]c3ccc([N+](=O)[O-])cc3c1CC(=O)N2	cell-free assay	0.5 µM	remaining signal	54.1%
Cc1c(NC(=O)c2cc(C(N)=O)nc3cc(F)ccc23)c(C(F)(F)F)nn1Cc1ccc(C#N)cc1	cell-free assay, competition with immobilised ligand	1 µM	remaining binding	100%
CC(C)(O)[C@H]1CC[C@H](Nc2ccc3ncc(-c4cccc(C(F)(F)F)c4)n3n2)CC1	enzyme activity, inhibitor	1 µM	remaining activity	98.9%
Cc1ccc(C(=O)Nc2ccc(CN3CCN(C)CC3)c(C(F)(F)F)c2)cc1C#Cc1cnc2cccnn12	enzyme activity, inhibitor	23.5 nM	remaining activity	95%
CSc1cccnc1N1CCN(Cc2nc3ccccc3[nH]2)CC1	cell-free assay, competition with immobilised ligand	1 µM	remaining binding	100%
CCCOc1ccc(OC)c(F)c1C(=O)c1ccc(C(=O)N[C@@H]2CNC[C@H]2NC(=O)c2ccc3[nH]ncc3c2)cc1	enzyme activity, inhibitor	10 µM	remaining activity	0%
Cc1nc(N2CC[C@@H](O)C2)ncc1-c1cc(C(F)(F)F)cc2[nH]ncc12	cell-free assay, competition with immobilised ligand	1 µM	remaining binding	100%
O=C(Nc1cnn(-c2csc(C(=O)NC3COC3)c2)c1)Nc1c(F)cccc1Cl	enzyme activity, inhibitor	5 µM	remaining activity	89%
